Measured values: ChEMBL document CHEMBL1157805, “Virtual screening, selection and development of a benzindolone structural scaffold for inhibition of lumazine synthase” (Bioorg Med Chem, 2010)
The source made the active and inactive calls. No cut-off for these calls is given here.

Columns and labels:
[1] = biological target: 6,7-dimethyl-8-ribityllumazine synthase (Mycobacterium tuberculosis) (UniProt P9WHE9); assay: Mixed Inhibition of Mycobacterium tuberculosis recombinant lumazine synthase
How it was run: (§1)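 Recombinant M. tuberculosis lumazine synthase (2 μM) in 100 mM Tris-HCl pH 7.0, 100 mM NaCl, 5 mM DTT, 2% DMSO. Dihydroxybutanone phosphate was fixed at 100 μM, pyrimidinedione substrate varied 3–100 μM, and inhibitor 0–200 μM. Reactions were started with the pyrimidinedione substrate. Lumazine formation was read at 408 nm for 30 min at 27 °C. Velocity–substrate data were fitted by nonlinear regression to alternative inhibition models.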

[2] = biological target: 6,7-dimethyl-8-ribityllumazine synthase (Mycobacterium tuberculosis) (UniProt P9WHE9); assay: Uncompetitive inhibition of Mycobacterium tuberculosis recombinant lumazine synthase; how it was run: as §1
[3] = tested on: Mycobacterium tuberculosis; assay: Activity at Mycobacterium tuberculosis recombinant riboflavin synthase after 30 mins by fluorescence assay
How it was run: (§2)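 Recombinant M. tuberculosis riboflavin synthase (1 μM) in 100 mM Tris-HCl pH 7.0, 100 mM NaCl, 5 mM DTT, 2% DMSO. 6,7-Dimethyl-8-ribityllumazine substrate was varied 3–60 μM and inhibitor 0–200 μM. Reactions were started with substrate. Riboflavin formation was monitored at 470 nm for 30 min at 27 °C. Velocity–substrate data for all inhibitor levels were fitted by nonlinear regression to alternative inhibition models.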

[4] = tested on: Mycobacterium tuberculosis; assay: Uncompetitive inhibition of Mycobacterium tuberculosis recombinant riboflavin synthase; how it was run: as §2

6,7-dimethyl-8-ribityllumazine synthase (Mycobacterium tuberculosis), sequence (P9WHE9 whole entry): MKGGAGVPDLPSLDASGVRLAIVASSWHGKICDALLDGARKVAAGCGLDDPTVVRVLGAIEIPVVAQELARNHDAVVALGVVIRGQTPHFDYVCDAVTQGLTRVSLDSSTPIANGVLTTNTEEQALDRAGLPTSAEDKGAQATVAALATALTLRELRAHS

SMILES	inhibition [1]	inhibition [2]	kcat [3]	inhibition [4]
O=C1Nc2ccc(S(=O)(=O)NCCCCC(F)(F)P(=O)(O)O)c3cccc1c23	Active			
O=C1Nc2ccc(S(=O)(=O)NCCCCCCOP(=O)(O)O)c3cccc1c23		Active	0.00933 s⁻¹	Active
CCOC(=O)C(=O)Nc1c(Cl)[nH]c(=O)[nH]c1=O	Active		0.00567 s⁻¹	Active
O=C1Nc2ccc(S(=O)(=O)NCCOP(=O)(O)O)c3cccc1c23			0.005 s⁻¹	
O=C1Nc2ccc(S(=O)(=O)NCCCOP(=O)(O)O)c3cccc1c23	Active		0.00467 s⁻¹	
O=C1Nc2ccc(S(=O)(=O)NCCCCOP(=O)(O)O)c3cccc1c23	Active		0.00483 s⁻¹	
O=C1Nc2ccc(S(=O)(=O)NCCCCCOP(=O)(O)O)c3cccc1c23		Active	0.00933 s⁻¹	Active
